Calls of active or inactive are those of the source. The rule behind the calls is not given here.
Columns and labels:
SK-N-BE(2) [1] = assay: Upregulation of NAGLU protein expression in NAGLU-silenced human SK-NBE cell clones at 20 uM incubated for 24 hrs by western blot analysis; assay type: functional, cell-based
In short: (§1)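 Western blot of control SK-NBE clone and NAGLU-shRNA SK-NBE clone (RPMI, 10% FBS, puromycin 0.7 μg/mL) after 24 h at 20 μM. Lysis, Bradford assay, 50 μg per lane, nitrocellulose transfer, anti-NAGLU antibody overnight at 4 °C, HRP secondary and ECL. GAPDH re-probe for loading.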

[2] = Cytotoxicity against human CuFi cells assessed as induction of apoptosis upto 100 uM; assay type: toxicity, cell-based
[3] = Antiproliferative activity against human CuFi cells upto 100 uM; assay type: toxicity, cell-based
SK-N-BE(2) [4] = assay: Inhibition of lysosomal defects in NAGLU-silenced human SK-NBE cell clones assessed as reduction in more concentrated lysosomal distribution in the perinuclear region of the cytoplasm at 20 uM incubated for 48 hrs by LAMP1 staining based indirect immunofluorescence assay; assay type: functional
In short: (§2)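 Control and NAGLU-silenced SK-NBE clones grown on coverslips with 20 μM compound for 48 h. Fixed in 3.7% formaldehyde, permeabilized with saponin/BSA buffer, stained with anti-Lamp1 or anti-HS 10E4 for 1 h, then Alexa secondaries. Confocal imaging with 63× objective. Scored as percent cells with enlarged Lamp1 structures or membrane HS, plus mean fluorescence intensity, over 50 random cells from three experiments.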

SK-N-BE(2) [5] = assay: Inhibition of lysosomal defects in NAGLU-silenced human SK-NBE cell clones assessed as dispersion of lysosomes all over the cytoplasm at 20 uM incubated for 48 hrs by LAMP1 staining based indirect immunofluorescence assay; assay type: functional; in short: as §2
Fibroblast [6] = assay: Inhibition of lysosomal defects in Sanfilippo-B patient derived human fibroblast cells assessed as reduction in accumulation of enlarged LAMP1-positive lysosomal structures within the cytoplasm at 20 uM incubated for 48 hrs by LAMP1 staining based indirect immunofluorescence assay; assay type: functional, cell-based
In short: (§3)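 HDFa, MPS IIIA, MPS IIIB and MPS I patient fibroblasts in DMEM, 10% FBS, grown 48 h on coverslips with 20 μM compound. Double immunostained for HS (10E4) and Lamp1 with DAPI, confocal imaging. Mean fluorescence intensity expressed relative to untreated cells (d-enantiomers: percent positive cells), 50 random cells from three experiments.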

Fibroblast [7] = assay: Inhibition of lysosomal defects in Sanfilippo-B patient derived human fibroblast cells assessed as dispersion of lysosomes all over the cytoplasm at 20 uM incubated for 48 hrs by LAMP1 staining based indirect immunofluorescence assay; assay type: functional, cell-based; in short: as §3
Fibroblast [8] = assay: Inhibition of lysosomal defects in Sanfilippo-A patient derived human fibroblast cells assessed as reduction in accumulation of enlarged LAMP1-positive lysosomal structures within the cytoplasm at 20 uM incubated for 48 hrs by LAMP1 staining based indirect immunofluorescence assay; assay type: functional, cell-based; in short: as §3
Fibroblast [9] = assay: Inhibition of lysosomal defects in MPS-1 patient derived human fibroblast cells assessed as reduction in accumulation of enlarged LAMP1-positive lysosomal structures within the cytoplasm at 40 uM incubated for 48 hrs by LAMP1 staining based indirect immunofluorescence assay; assay type: functional, cell-based
In short: (§4)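 MPS I patient fibroblasts grown on coverslips with 40 μM compound for 48 h. Immunostained for HS (10E4) and Lamp1 with DAPI, imaged by confocal microscopy. Mean fluorescence intensity expressed relative to untreated cells, 50 random cells from three independent experiments.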

Fibroblast [10] = assay: Inhibition of heparan sulfate accumulation on cell membrane in MPS-1 patient derived human fibroblast cells at 40 uM incubated for 48 hrs by indirect immunofluorescence staining analysis; assay type: functional, cell-based; in short: as §4
HeLa [11] = assay: Downregulation of EXT2 protein expression in human HeLa cells at 20 uM incubated for 24 hrs by western blot analysis; assay type: functional, cell-based
HeLa [12] = assay: Downregulation of SDC2 protein expression in human HeLa cells at 20 uM incubated for 24 hrs by western blot analysis; assay type: functional, cell-based
SK-N-BE(2) [13] = assay: Upregulation of NAGLU protein expression in human SK-NBE cells at 20 uM incubated for 24 hrs by western blot analysis; assay type: functional, cell-based; in short: as §1
Fibroblast [14] = assay: Upregulation of NAGLU protein expression in Sanfilippo-B patient derived human fibroblast cells at 20 uM incubated for 24 hrs by western blot analysis; assay type: functional, cell-based
In short: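 Sanfilippo B patient fibroblasts in DMEM, 10% FBS, treated 24 h with 20 μM compound. Lysates (50 μg per lane) blotted with anti-NAGLU antibody and HRP secondary with ECL detection; blots re-probed for β-actin as loading control.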

[15] = system: Alpha-N-acetylglucosaminidase (Homo sapiens), P54802 [UNDEFINED MUTATION]; assay: (§5) Stabilization of mutated NAGLU in Sanfilippo-B patient derived human fibroblast cells assessed as increase in NAGLU activity using 4-methylumbelliferyl-N-acetyl-alpha-D-glucosaminide as substrate at 20 uM cells pretreated for 2 hrs with substrate followed by compound addition by fluorescence based analysis; assay type: cell-based
Alpha-N-acetylglucosaminidase (Homo sapiens), P54802 [UNDEFINED MUTATION], sequence (P54802 whole entry, looked up, stated change not applied): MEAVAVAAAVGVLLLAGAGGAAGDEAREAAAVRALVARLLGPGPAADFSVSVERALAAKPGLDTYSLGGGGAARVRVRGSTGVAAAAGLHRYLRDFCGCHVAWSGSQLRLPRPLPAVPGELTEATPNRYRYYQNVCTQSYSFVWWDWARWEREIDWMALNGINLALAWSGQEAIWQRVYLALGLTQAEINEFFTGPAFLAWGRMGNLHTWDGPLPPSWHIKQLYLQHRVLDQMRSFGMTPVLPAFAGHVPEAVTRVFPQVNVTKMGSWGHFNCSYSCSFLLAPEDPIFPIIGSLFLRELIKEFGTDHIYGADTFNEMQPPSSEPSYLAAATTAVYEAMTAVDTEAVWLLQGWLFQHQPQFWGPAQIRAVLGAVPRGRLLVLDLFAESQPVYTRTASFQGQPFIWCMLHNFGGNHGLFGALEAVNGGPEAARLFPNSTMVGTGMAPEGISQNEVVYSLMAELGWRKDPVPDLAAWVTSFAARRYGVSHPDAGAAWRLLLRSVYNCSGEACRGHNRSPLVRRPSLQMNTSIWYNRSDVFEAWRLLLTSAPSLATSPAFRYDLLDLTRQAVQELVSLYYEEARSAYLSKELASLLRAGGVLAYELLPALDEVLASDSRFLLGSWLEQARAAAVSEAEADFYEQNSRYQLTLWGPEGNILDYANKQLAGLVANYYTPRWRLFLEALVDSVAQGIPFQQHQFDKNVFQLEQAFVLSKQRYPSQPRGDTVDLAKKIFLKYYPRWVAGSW
In short: (§6)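 Pellets of 5 × 10^5 MPS IIIB or HDFa fibroblasts lysed by 10 freeze–thaw cycles and clarified at 4 °C; protein by Lowry. Lysate incubated 2 h with 2 mM 4-methylumbelliferyl-N-acetyl-α-D-glucosaminide stock in 0.2 M Na-acetate pH 4.5, compound added at 20 μM. Activity normalized to protein, expressed as nmol substrate hydrolysed per h per mg.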

[16] = system: Alpha-N-acetylglucosaminidase (Homo sapiens), P54802 [UNDEFINED MUTATION]; assay: Nonactive chaperone activity against mutated NAGLU in Sanfilippo-B patient derived human fibroblast cells assessed as co-localization of NAGLU with lysosomes by measuring NAGLU/Lamp1-positive structures at 20 uM incubated for 48 hrs by indirect immunofluorescence staining based analysis; assay type: cell-based
In short: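 HDFa and MPS IIIB fibroblasts, with or without (mock) 20 μM compound, for 48 h on coverslips. Co-stained for NAGLU and Lamp1 with DAPI, confocal imaging. NAGLU–lysosome co-localization quantified as mean fluorescence relative to untreated cells, 50 random cells from three experiments.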

[17] = system: Alpha-N-acetylglucosaminidase (Homo sapiens), P54802 [UNDEFINED MUTATION]; assay: as §5, with “analysis relative to control” for “analysis”; assay type: cell-based; in short: as §6

Row | SMILES | Activity (SK-N-BE(2) [1]) | Activity [2] | Activity [3] | inhibition (SK-N-BE(2) [4]) | inhibition (SK-N-BE(2) [5]) | inhibition (Fibroblast [6]) | inhibition (Fibroblast [7]) | inhibition (Fibroblast [8]) | inhibition (Fibroblast [9]) | inhibition (Fibroblast [10]) | inhibition (HeLa [11]) | inhibition (HeLa [12]) | Activity (SK-N-BE(2) [13]) | Activity (Fibroblast [14]) | Activity [15] | Activity [16] | fold change (FC) [17]
1 | Cl.OC[C@H]1[C@H](O)[C@@H](O)[C@H](O)CN1CCCCCOCC12CC3CC(CC(C3)C1)C2 | inactive | Non-Toxic | Non-Toxic | Active | Active | Active | Active | Active | Active | Active | inactive | inactive | Active | Active | Active | Active | –
2 | COCCCCCCCCCN1C[C@@H](O)[C@H](O)[C@@H](O)[C@@H]1CO.Cl | inactive | Non-Toxic | Non-Toxic | Active | Active | Active | Active | Active | Active | Active | inactive | inactive | Active | Active | Active | Active | –
3 | Cl.OC[C@@H]1NC[C@@H](O)[C@H](O)[C@H]1O | inactive | Non-Toxic | Non-Toxic | Active | Active | Active | Active | Active | Active | Active | Active | inactive | Active | Active | Active | Active | –
4 | CCCCN1C[C@@H](O)[C@H](O)[C@@H](O)[C@@H]1CO.Cl | inactive | Non-Toxic | Non-Toxic | Active | Active | Active | Active | Active | Active | Active | Active | inactive | Active | Active | – | Active | 20
